PPC-1+TRAIL kill: PPC-1 cancer cell killing with TRAIL present. PPC-1 cells + TRAIL, ATPLite viability luminescence. cell killing (% activity), % at 4 µM or 5 µM. hit rate 0.41% among 220,000;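 active = cell killing above 50% in the first pass at 4 µM, then a duplicate retest at 5 µM averaging 50% or more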;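 note: plate controls were cells with TRAIL plus DMSO for no effect and medium-only wells lacking cells for full effect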
C8 TRAIL sens: sensitizes caspase-8 expressing cells to TRAIL; AID 624354; inhibition (viability loss, TRAIL sensitization), % at 10 µM; hit rate 1% among 360,000; NB7+C8 cells + TRAIL, ATPlite viability luminescence;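 active = compounds causing at least 50% loss of cell viability in the single-dose screen, relative to plate controls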
APP 5'UTR act: activates APP 5'UTR luciferase reporter. hit rate 1% among 190,000. activation, % at 2 µM. SH-SY5Y APP 5'UTR luciferase reporter, luminescence; zero percent = DMSO vehicle wells;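 active = activation above a set limit, based on mean plus 3 SD of controls, cut at about 140% in these data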
FLuc act counter: firefly luciferase counter-screen for stimulation assays. P08659. ATPlite luciferase biochemical, luminescence, 10 min; 0 = ATP-free wells, 1 = DMSO control. activation factor at 10 µM. 200,000 tested, under 10 active;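 active = luciferase activation factor, scaled between plate controls, of at least 2 with compound at 10 µM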
Target sequence (P08659 whole entry, looked up): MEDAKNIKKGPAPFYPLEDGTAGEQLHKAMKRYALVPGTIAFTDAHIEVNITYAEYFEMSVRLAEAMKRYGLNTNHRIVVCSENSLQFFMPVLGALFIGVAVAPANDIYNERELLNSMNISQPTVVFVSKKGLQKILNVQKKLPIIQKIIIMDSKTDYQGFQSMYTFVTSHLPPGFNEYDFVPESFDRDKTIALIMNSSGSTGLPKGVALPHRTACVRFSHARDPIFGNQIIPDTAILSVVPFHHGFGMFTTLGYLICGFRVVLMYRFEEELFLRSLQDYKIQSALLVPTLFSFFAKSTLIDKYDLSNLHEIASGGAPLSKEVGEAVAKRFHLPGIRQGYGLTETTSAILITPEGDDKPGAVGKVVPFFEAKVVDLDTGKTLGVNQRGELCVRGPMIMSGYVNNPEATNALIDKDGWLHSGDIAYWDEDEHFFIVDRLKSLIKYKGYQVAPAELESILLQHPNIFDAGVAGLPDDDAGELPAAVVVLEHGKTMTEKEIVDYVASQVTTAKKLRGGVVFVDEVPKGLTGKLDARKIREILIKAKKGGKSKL
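System: cell-free luciferase reagent; medium: PBS as buffer for the ATP substrate; doses: test compounds dosed from 2 mM stocks in 100% DMSO; incubation: 10 min, room temperature; measured by: luminescence from luciferase reaction; read-out: luciferase activation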
FLuc inhib CS: Photinus pyralis luciferase inhibition counter-screen; ATPLite firefly luciferase biochemical luminescence, 10 min; inhibition, % at 10 µM; hit rate 1.5% among 200,000; AID 1006;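 active = inhibition above about 50% when tested at 10 µM, limit read from the data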
NF-kB expr up: raises NF-kB expression in human neuronal cells; NF-kB reporter expression; active compounds read high; fold change at 12.5 µM; hit rate 1.6% among 190,000; AID 1239; in the data active = fold change above about 3.3
* = called active by the depositor; . = not tested or not shown. Sampled rows, rich in hits. Any-hit rate of the full collection: about 2.2%.

SMILES	PPC-1+TRAIL kill	C8 TRAIL sens	APP 5'UTR act	FLuc act counter	FLuc inhib CS	NF-kB expr up
CN(C)c1ccc(C(=O)N2CCNC(=O)C2CC(=O)Nc2ccc(F)cc2)cc1 (stereo unspecified)	.	15.3	.	.	.	.
O=C(Nc1nc2c(Cl)cccc2s1)c1ccc(Br)o1	43.0	4.0	9.1	1	0.1	1.76
CCn1c(O)c(C=Nc2ccccc2)sc1=S	-1.0	.	191.3*	1	0.6	3.37*
O=C(NC(=S)Nc1ncccn1)c1ccc(Cl)cc1Cl	6.8	-0.8	36.3	0.4	64.2*	2.22
COc1ccc2c(c1OC)C(=O)N1c3ccccc3COC21 (stereo unspecified)	24.6	47.4	81.9	0.3	72.0*	4.4*
CCOc1ccc(C(=O)NCc2ccc3c(c2)OCO3)cc1OCC	.	0.3	.	.	.	.
Cc1ccc(C(=O)NC(Cc2cccc(C(F)(F)F)c2)C(=O)O)cc1 (stereo unspecified)	.	7.6	.	.	.	.
Cc1ccc(C(=O)Nc2nc(=O)n(C(=O)CC(C)C)s2)cc1	13.2	-9.5	.	0.9	5.1	1
O=C(Nc1ccc2nc(-c3ccco3)[nH]c2c1)c1cccs1	26.4	55.4*	48.4	0.2	76.6*	1.1
O=C(/C=C/c1ccc(Cl)cc1)c1ccc([N+](=O)[O-])o1	.	59.8*	.	.	.	.
Cc1cc(C2=NNC(=NC3CCCCC3)SC2)c(C)n1-c1c(C)n(C)n(-c2ccccc2)c1=O	8.8	-6.1	6.2	1	0.0	0.92
Cc1ccccc1NC(=S)Nc1cccc2cnccc12	22.6	2.8	11.2	1.1	-5.7	1.11
C=CCn1c(SCc2c(C)noc2C)nc2ccccc2c1=O	-14.8	13.4	-94.5	1	-2.5	3.38*
Cc1ccc(C2=NN=C(NC(=O)CSc3nncn3C)SC2)cc1	1.3	10.8	12.3	0.1	85.5*	1.84
O=C1C=C(Nc2cccnc2)c2ccccc2C1=O	.	70.0*	.	.	.	.
Cc1nc2c(ccc3nc(NC(=O)c4ccc5c(c4)OCCO5)sc32)s1	46.5	79.8*	123.1	0.1	85.5*	5.38*
CCOC(=O)/C=C(\C)Sc1cc(O)c2ccccc2c1O	34.8	72.5*	.	.	.	.
Cc1cc2nc(-c3ccccc3O)[nH]c2cc1C	.	45.0	.	.	.	.
NS(=O)(=O)c1ccc(CCNC(=O)c2cc(-c3ccc(Br)cc3)nc3ccccc23)cc1	26.9	4.9	-5.4	1	3.6	0.71
CCc1sc(C(=O)Nc2ccc3c(c2)OCCO3)cc1Br	.	50.2*	.	.	.	.
N/C(=N\OC(=O)c1ccc(Cl)cc1Cl)c1ccc(Cl)cc1	17.8	87.5*	15.2	0.5	53.6*	1.51
O=C(c1ccc(CNS(=O)(=O)c2ccc(F)cc2)cc1)N1CCCCCC1	.	12.4	.	.	.	.
Cc1ccc(/C=C/C(=O)Nc2nc3ccccc3[nH]2)cc1	39.6	22.9	179.7*	0.9	12.2	2.05
Cc1ccc(-c2nn3c(C)nnc3c3ccccc23)cc1S(=O)(=O)NCc1ccccc1	-3.9	52.3*	-20.0	1.1	-7.9	0.78
CN(C)c1ccc(/C=C(\C#N)c2ccccc2)cc1	24.1	47.5	.	.	.	.
SMILES	PPC-1+TRAIL kill	C8 TRAIL sens	APP 5'UTR act	FLuc act counter	FLuc inhib CS	NF-kB expr up
COc1ccc(/C=N/n2c(C)nc3ccccc3c2=O)cc1	.	-1.6	.	.	.	.
CCN=c1scc(-c2ccco2)n1/N=C/c1ccc(OC)c(O)c1	-21.5	14.9	181.7*	0.8	19.5	3.99*
CCn1cc(C(=O)NCC(OC)OC)c(=O)c2cc(S(=O)(=O)N3CCC(C)CC3)ccc21	.	65.2*	.	.	.	.
C#CCOCCOCCOCCNc1nc(N2CCN(C(=O)CCCCCCCCCCNC(=O)Cn3cc(C[C@@H](C)O)nn3)CC2)nc(N2CCN(C(=O)CCCCCCCCCCNC(=O)Cn3cc(C[C@@H](C)O)nn3)CC2)n1	.	9.4	.	.	.	.
N/C(=N\OC(=O)c1ccc(Cl)cc1)c1ccc(Cl)cc1	-2.0	87.8*	.	0.6	36.6	3.13
COc1cc(OC)cc(C(=O)O/N=C(\N)c2cccc(C)c2)c1	.	31.7	.	.	.	.
Cn1c(CSCc2ccc(Cl)c(Cl)c2)n[nH]c1=S	24.4	-5.9	4.0	1	1.5	0.99
Cc1ccc(-c2cc(C(=O)N3CCCc4ccccc43)no2)cc1	10.8	31.7	41.5	0.4	57.6*	2.59
CNc1cc([N+](=O)[O-])ccc1N/C=C/C(=O)c1cccs1	5.5	-1.3	3.2	1	-3.7	0.47
C#CCOc1c(/C=C\c2nc(O)c([N+](=O)[O-])c(=O)[nH]2)cc(Br)cc1OC	.	7.2	.	.	.	.
Cc1ccc2oc(-c3ccccc3)nc2c1	9.1	12.0	38.9	0.2	75.7*	2.49
COc1ccc(C(=O)c2oc3ccc(OC)cc3c2N)cc1	7.4	1.3	189.7*	1	4.0	5.88*
COc1ccc(S(=O)(=O)N2Cc3ccccc3CC2C(=O)Nc2nccs2)cc1 (stereo unspecified)	17.4	0.3	180.1*	1	-4.2	1.61
COc1ccc2oc(=N)c(C(=O)Nc3ccccc3)cc2c1	17.1	21.0	133.0	0.4	64.3*	5.24*
